The values below come from ChEMBL document CHEMBL1128433, “Novel 1,2-dithiins: synthesis, molecular modeling studies, and antifungal activity” (1995).

Molecules are shown by their SMILES. Converted amounts (≈) assume the structure as drawn.

Common to all, as to type: functional
One assay relates to Candida albicans. The assay can be described thus: Antifungal activity against candida albicans. A digest of the protocol: (§1)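 Candida grown 24 h at 35 °C on YM agar, then 6 h at 35 °C with rotation in GYB broth (2% glucose, 1% yeast extract). Final inoculum 2 × 10^3 cfu/mL. 96-well SAB broth microdilution, 2-fold series from ethanol or DMSO solutions. 24 h at 35 °C; MIC = lowest concentration without visible growth. Amphotericin B reference.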

A further assay relates to Cryptococcus neoformans. The assay can be described thus: Antifungal activity against cryptococcus neoformans. A digest of the protocol:
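C. neoformans grown on YM agar 48 h at 35 °C, then 6 h in GYB broth at 35 °C with rotation. Final inoculum 2 × 10^4 cfu/mL. SAB broth microdilution with 2-fold serial dilutions (compound in ethanol or DMSO). Incubated 48 h at 35 °C; MIC read visually as the lowest concentration with no growth. Amphotericin B reference.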

Another assay concerns Aspergillus fumigatus. The experiment in a line: Antifungal activity against aspergillus fumigatus. Put shortly: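 A. fumigatus grown on SAB agar 3–4 d at 35 °C; conidia used as inoculum at final 1 × 10^3 cfu/mL. Broth microdilution in SAB broth, 2-fold serial dilutions of compound dissolved in ethanol or DMSO. Incubated 48 h at 35 °C. MIC read by eye as the lowest concentration with no visible growth. Amphotericin B reference.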

For another assay, the system named is Candida parapsilosis. The experiment in a line: Antifungal activity against candida parapsilosis CP18. The note with it: Lodderomyces parapsilosis. A digest of the protocol: as §1
The next assay deals with Trichophyton rubrum. The experiment in a line: Antifungal activity against Trichophyton rubrum ATCC 18762. Put shortly:
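T. rubrum grown on SAB agar 5–7 d at 25 °C; conidia as inoculum, final 1 × 10^4 cfu/mL. Compounds in ethanol or DMSO, 2-fold serial dilutions in SAB broth in 96-well plates. Incubated 7 d at 25 °C. MIC taken as the lowest concentration with no visible growth versus the growth-control wells. Amphotericin B was the reference.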

The subject of the next assay is Pichia kudriavzevii. The assay can be described thus: Antifungal activity against candida krusei GK7831. Put shortly: as §1
Another assay deals with Candida tropicalis. The experiment in a line: Antifungal activity against candida tropicalis 1525. A digest of the protocol:
as §1

As usually defined, the MIC is the lowest concentration that inhibits growth of the organism. A higher MIC goes with weaker potency. For the compound `O=c1ccc(=O)n(CC2=CC=C(CO)SS2)[nH]1`, the MIC against Candida albicans, in the assay on Cryptococcus neoformans and in the assay with Aspergillus fumigatus was over 100 µg/mL throughout.
In the case of `OCC1=CC=C(COCC(O)CO)SS1` (centres undefined), the MIC in the assay with Candida albicans, against Cryptococcus neoformans and in the assay with Aspergillus fumigatus was over 100 µg/mL in each case.
Take `O=C(OCC1=CC=C(COC(=O)c2ccccc2)SS1)c1ccccc1`: the MIC in the assay with Candida albicans, with Cryptococcus neoformans and against Aspergillus fumigatus was over 100 µg/mL throughout.
Take `OCC1=CC=C(COc2ccccc2C(F)(F)F)SS1`: the minimal inhibitory concentration (MIC) came to 25 µg/mL (≈ 78 µM) with Candida albicans, 6.3 µg/mL (≈ 19.7 µM) with Cryptococcus neoformans and 50 µg/mL (≈ 156 µM) against Aspergillus fumigatus.
For `COC(=O)c1ccc(OCC2=CC=C(CO)SS2)cc1` the same measures were 3.1 µg/mL (≈ 9.99 µM), 3.1 µg/mL (≈ 9.99 µM) and 12.5 µg/mL (≈ 40.3 µM).
As to `OCC1=CC=C(COc2cc(C(F)(F)F)ccc2Cl)SS1`, the minimal inhibitory concentration (MIC) against Candida albicans stood at 1.6 µg/mL (≈ 4.51 µM); in the assay with Cryptococcus neoformans, 1.6 µg/mL (≈ 4.51 µM); against Aspergillus fumigatus it was 6.3 µg/mL (≈ 17.8 µM).
Consider `CCC(=O)OCC1=CC=C(COC(=O)CC)SS1`, for which the MIC was found to be 12.5 µg/mL (≈ 43.3 µM) in the assay with Candida albicans, 6.3 µg/mL (≈ 21.8 µM) in the assay with Cryptococcus neoformans and 3.1 µg/mL (≈ 10.7 µM) in the assay on Aspergillus fumigatus.
In the case of `OCC1=CC=C(COc2cccc(O)c2)SS1`, the MIC in the assay with Candida albicans was 50 µg/mL (≈ 186 µM); against Cryptococcus neoformans, 100 µg/mL (≈ 373 µM); in the assay with Aspergillus fumigatus, over 100 µg/mL.
As to `CCOC(=O)/C=C/C1=CC=C(CO)SS1`, the MIC worked out at 12.5 µg/mL (≈ 51.2 µM) with Candida albicans, 6.3 µg/mL (≈ 25.8 µM) with Cryptococcus neoformans and 25 µg/mL (≈ 102 µM) in the assay with Aspergillus fumigatus.
As for `[N-]=[N+]=NCC1=CC=C(CCl)SS1`, the MIC was 25 µg/mL (≈ 114 µM) in the assay on Candida albicans, 6.3 µg/mL (≈ 28.7 µM) in the assay with Cryptococcus neoformans and 50 µg/mL (≈ 228 µM) against Aspergillus fumigatus.
As to `OCC1=CC=C(COc2ccccc2)SS1`, the figures for the MIC against Candida albicans, with Cryptococcus neoformans and against Aspergillus fumigatus were 25 µg/mL (≈ 99.1 µM), 12.5 µg/mL (≈ 49.5 µM) and 25 µg/mL (≈ 99.1 µM), respectively.
With `CC(=O)NCC1=CC=C(CO)SS1`, the values for the MIC against Candida albicans, with Cryptococcus neoformans and against Aspergillus fumigatus were over 100 µg/mL, 100 µg/mL (≈ 460 µM) and over 100 µg/mL, respectively.
For the compound `Cc1ccc(S(=O)(=O)NC(=O)OCC2=CC=C(CO)SS2)cc1`, the MIC against Candida albicans amounted to 100 µg/mL (≈ 268 µM); against Cryptococcus neoformans it was 50 µg/mL (≈ 134 µM); with Aspergillus fumigatus, 100 µg/mL (≈ 268 µM).
With `CC(=O)OCC1=CC=C(CO)SS1`, the MIC against Candida parapsilosis was determined as 1.25 µg/mL (≈ 5.73 µM); in the assay with Candida albicans, 3.1 µg/mL (≈ 14.2 µM); in the assay with Cryptococcus neoformans, 0.2 µg/mL (≈ 0.916 µM); against Aspergillus fumigatus it was 0.4 µg/mL (≈ 1.83 µM); against Trichophyton rubrum, 0.31 µg/mL (≈ 1.42 µM); against Pichia kudriavzevii, 1.25 µg/mL (≈ 5.73 µM). In the assay on Candida tropicalis, this compound showed an MIC of 1.25 µg/mL (≈ 5.73 µM).
With `O=C(Nc1ccccc1O)OCC1=CC=C(CO)SS1`, the MIC is 100 µg/mL (≈ 321 µM) against Candida albicans, 50 µg/mL (≈ 161 µM) in the assay with Cryptococcus neoformans and 50 µg/mL (≈ 161 µM) against Aspergillus fumigatus.
Take `OCC1=CC=C(COc2ccccc2F)SS1`: the MIC against Candida albicans came out at 3.1 µg/mL (≈ 11.5 µM); in the assay on Cryptococcus neoformans, 1.6 µg/mL (≈ 5.92 µM); against Aspergillus fumigatus it was 3.1 µg/mL (≈ 11.5 µM).
For `N#C/C=C/C1=CC=C(CO)SS1`, the MIC with Candida albicans stood at 12.5 µg/mL (≈ 63.4 µM); against Cryptococcus neoformans, 3.1 µg/mL (≈ 15.7 µM); in the assay with Aspergillus fumigatus, 6.3 µg/mL (≈ 31.9 µM).
Take `COC(=O)c1ccccc1OCC1=CC=C(CO)SS1`: the MIC turned out to be 6.3 µg/mL (≈ 20.3 µM) in the assay on Candida albicans, 6.3 µg/mL (≈ 20.3 µM) against Cryptococcus neoformans and 12.5 µg/mL (≈ 40.3 µM) in the assay on Aspergillus fumigatus.
For the compound `COC(=O)/C=C/C1=CC=C(CO)SS1`, the MIC in the assay with Candida albicans, in the assay on Cryptococcus neoformans and against Aspergillus fumigatus was 6.3 µg/mL (≈ 27.4 µM) in each case.
For `OCC1=CC=C(COc2ccc(-n3ccnc3)cc2)SS1`, the MIC was found to be 12.5 µg/mL (≈ 39.3 µM) in the assay with Candida albicans, 100 µg/mL (≈ 314 µM) against Cryptococcus neoformans and 100 µg/mL (≈ 314 µM) in the assay on Aspergillus fumigatus.
On to `O=c1ccccn1CC1=CC=C(CO)SS1`, for which the results for the MIC against Candida albicans, in the assay on Cryptococcus neoformans and in the assay with Aspergillus fumigatus were over 100 µg/mL, 12.5 µg/mL (≈ 49.3 µM) and over 100 µg/mL, respectively.
With `O=c1ccc([N+](=O)[O-])cn1CC1=CC=C(CO)SS1`, the MIC against Candida albicans was over 100 µg/mL; in the assay with Cryptococcus neoformans it was 100 µg/mL (≈ 335 µM); in the assay with Aspergillus fumigatus, over 100 µg/mL.
Consider `O=C(NCC1=CC=C(CO)SS1)Nc1ccccc1O`, for which the MIC in the assay with Candida albicans, in the assay with Cryptococcus neoformans and against Aspergillus fumigatus was over 100 µg/mL in each case.
With `N#CC1=CC=C(CO)SS1`, the MIC was 0.8 µg/mL (≈ 4.67 µM) against Candida albicans, 0.8 µg/mL (≈ 4.67 µM) in the assay on Cryptococcus neoformans and 1.6 µg/mL (≈ 9.34 µM) in the assay on Aspergillus fumigatus.
Take `O=C(OCC1=CC=C(CO)SS1)c1ccncc1`: the values for the MIC against Candida albicans and against Aspergillus fumigatus were 3.1 µg/mL (≈ 11 µM) and 1.6 µg/mL (≈ 5.69 µM), respectively.
Take `CN(C)c1cccc(OCC2=CC=C(CO)SS2)c1`: the MIC against Candida albicans is over 50 µg/mL; in the assay on Cryptococcus neoformans, 50 µg/mL (≈ 169 µM); in the assay on Aspergillus fumigatus, 100 µg/mL (≈ 338 µM).
As for `OCC1=CC=C(COc2cccnc2)SS1`, the MIC with Candida albicans is 3.1 µg/mL (≈ 12.2 µM); in the assay with Cryptococcus neoformans it was 1.6 µg/mL (≈ 6.32 µM); in the assay on Aspergillus fumigatus, 3.1 µg/mL (≈ 12.2 µM).
